Experimental data: ChEMBL document CHEMBL1125677, “New derivatives of kanamycin B obtained by combined modifications in positions 1 and 6". Synthesis, microbiological properties, and in vitro and computer-aided toxicological evaluation” (J Med Chem, 1991)
≈ marks a conversion by molar mass, not a printed value.

Tests used:
Serratia marcescens [1] = test: Minimum inhibitory concentration was measured against Serratia marcescens S20.; format: functional
How it was run: (§1)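 Agar dilution and microtiter broth dilution, with incubation in Mueller-Hinton medium; MIC expressed in mg/L.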

Escherichia coli [2] = test: Minimum inhibitory concentration was measured against Escherichia coli 71120101 producing AAD-(4')) modifying enzyme; format: functional
How it was run: (§2)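 MICs were determined by agar dilution and by microtiter (broth) dilution in Mueller-Hinton medium against strains producing defined aminoglycoside-modifying enzymes. Values are reported in mg/L.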

Serratia marcescens [3] = test: microbe, parasite or virus in culture
Klebsiella pneumoniae [4] = test: Minimum inhibitory concentration was measured against Klebsiella pneumoniae 00GT3020 producing AAD-(2'')-modifying enzyme; format: functional; how it was run: as §2
Escherichia coli [5] = test: Minimum inhibitory concentration was measured against Escherichia coli 001574-1 producing APH-(3'') modifying enzyme; format: functional; how it was run: as §2
Providencia stuartii [6] = test: Minimum inhibitory concentration was measured against Providencia stuartii 00000164 producing AAC-(2'') modifying enzyme; format: functional; how it was run: as §1
Escherichia coli [7] = test: Minimum inhibitory concentration was measured against Escherichia coli OLA 290R5 producing AAD-(2'')-modifying enzyme; format: functional; how it was run: as §2
Providencia stuartii [8] = test: Minimum inhibitory concentration was measured against Providencia stuartii 75082808 producing AAC-(2'') modifying enzyme; format: functional; how it was run: as §1
Escherichia coli [9] = test: Minimum inhibitory concentration was measured against Escherichia coli 76070703 producing AAC-(3)-I modifying enzyme; format: functional; how it was run: as §2
Escherichia coli [10] = test: Minimum inhibitory concentration was measured against Escherichia coli 72091801 producing AAC-(3)-I modifying enzyme; format: functional; how it was run: as §2
Enterobacter cloacae = test: Minimum inhibitory concentration was measured against Enterobacter cloacae ATCC 23355; format: functional; how it was run: as §1
Escherichia coli [11] = test: Minimum inhibitory concentration was measured against Escherichia coli 73110901 producing AAC-(6')-I) modifying enzyme; format: functional; how it was run: as §1
Serratia marcescens [12] = test: Minimum inhibitory concentration was measured against Serratia marcescens S69.; format: functional; how it was run: as §1
Staphylococcus aureus [13] = test: Minimum inhibitory concentration was measured against Staphylococcus aureus ATCC 25923; format: functional; how it was run: as §1
Escherichia coli [14] = test: Minimum inhibitory concentration was measured against Escherichia coli ATCC 25992.; format: functional; how it was run: as §1
Serratia marcescens [15] = test: Minimum inhibitory concentration was measured against Serratia marcescens 75012711 producing AAD-(2'')+AAC(6'') modifying enzyme; format: functional; how it was run: as §1
Providencia stuartii [16] = test: Minimum inhibitory concentration was measured against Providencia stuartii 72052305 producing AAC-(2'') modifying enzyme; format: functional; how it was run: as §1
Escherichia coli [17] = test: Minimum inhibitory concentration was measured against Escherichia coli 00000589 producing APH-(3'') modifying enzyme; format: functional; how it was run: as §2
Staphylococcus aureus [18] = test: Minimum inhibitory concentration was measured against Staphylococcus aureus 76080401 producing AAD-(4')) modifying enzyme; format: functional; how it was run: as §1
Klebsiella pneumoniae [19] = test: (§3) Minimum inhibitory concentration was measured against Klebsiella pneumoniae 7608271 producing AAC-(3)-II modifying enzyme; format: functional; how it was run: as §1
Klebsiella pneumoniae [20] = test: Minimum inhibitory concentration was measured against Klebsiella pneumoniae 760070702 producing AAC-(3)-I modifying enzyme; format: functional; how it was run: as §1
Escherichia coli [21] = test: Minimum inhibitory concentration was measured against Escherichia coli 0000JR66 producing AAD-(2'')-modifying enzyme; format: functional; how it was run: as §1
Klebsiella pneumoniae [22] = test: Minimum inhibitory concentration was measured against Klebsiella pneumoniae 75012101 producing AAD-(2'')-modifying enzyme; format: functional; how it was run: as §1
Salmonella typhimurium [23] = test: (§4) Minimum inhibitory concentration was measured against Salmonella Typhimurium ATCC 14028; format: functional, Salmonella enterica subsp. enterica serovar Typhimurium; how it was run: as §1
Klebsiella pneumoniae [24] = test: Minimum inhibitory concentration was measured against Klebsiella pneumoniae ATCC 13883; format: functional; how it was run: as §1
Bacillus subtilis = test: Minimum inhibitory concentration was measured against Bacillus subtilis ATCC 6633.; format: functional; how it was run: as §1
[25] = system: Staphylococcus epidermidis; test: Minimum inhibitory concentration was measured against Staphylococcus epidermidis ATCC 12228.; format: functional; how it was run: as §1
Serratia marcescens [26] = test: Minimum inhibitory concentration was measured against Serratia marcescens ATCC 8100; format: functional; how it was run: as §1
Pseudomonas aeruginosa = test: Minimum inhibitory concentration was measured against Pseudomonas aeruginosa ATCC 27853; format: functional; how it was run: as §1
Salmonella typhimurium [27] = test: as §4; format: functional, salmonella typhimurium a; settings: Salmonella enterica; how it was run: as §1
Klebsiella pneumoniae [28] = test: as §3; format: functional; how it was run: as §1; remark: listed apart in the source
[29] = in the assay text read “AAC-(2')” for “AAC-(2'')”

Compound | MIC (Serratia marcescens [1]) | MIC (Escherichia coli [2]) | MIC (Serratia marcescens [3]) | MIC (Klebsiella pneumoniae [4]) | MIC (Escherichia coli [5]) | MIC (Providencia stuartii [6]) | MIC (Escherichia coli [7]) | MIC (Escherichia coli [10]) | MIC (Enterobacter cloacae) | MIC (Escherichia coli [11]) | MIC (Serratia marcescens [12]) | MIC (Staphylococcus aureus [13]) | MIC (Escherichia coli [14]) | MIC (Serratia marcescens [15]) | MIC (Escherichia coli [17]) | MIC (Klebsiella pneumoniae [24]) | MIC (Bacillus subtilis) | MIC [25] | MIC (Serratia marcescens [26]) | MIC (Pseudomonas aeruginosa) | further results
NCC[C@H](O)C(=O)N[C@@H]1C[C@H](N)[C@@H](O[C@H]2O[C@H](CN)[C@@H](O)[C@H](O)[C@H]2O)[C@H](O)[C@H]1O[C@H]1O[C@H](CO)[C@@H](O)[C@H](N)[C@H]1O [AMIKACIN] | 8 µg/mL (≈ 13.7 µM) | 4 µg/mL (≈ 6.83 µM) | 1 µg/mL (≈ 1.71 µM) | 2 µg/mL (≈ 3.42 µM) | 2 µg/mL (≈ 3.42 µM) | 16 µg/mL (≈ 27.3 µM) | 2 µg/mL (≈ 3.42 µM) | 8 µg/mL (≈ 13.7 µM) | 1 µg/mL (≈ 1.71 µM) | 256 µg/mL (≈ 437 µM) | 2 µg/mL (≈ 3.42 µM) | 1 µg/mL (≈ 1.71 µM) | 4 µg/mL (≈ 6.83 µM) | 2 µg/mL (≈ 3.42 µM) | 8 µg/mL (≈ 13.7 µM) |  |  |  |  |  | MIC (Providencia stuartii [8]; [29]): 16 µg/mL (≈ 27.3 µM); MIC (Escherichia coli [9]): 4 µg/mL (≈ 6.83 µM); MIC (Providencia stuartii [16]): 1 µg/mL (≈ 1.71 µM)
CNC1C(O)C(OC2C(O)C(OC3OC([C@@H](C)N)CCC3N)C(N)CC2(N)CO)OCC1(C)O (stereo partly specified) |  |  |  |  |  |  |  |  |  | 8 µg/mL (≈ 16.2 µM) |  |  |  | 2 µg/mL (≈ 4.05 µM) |  |  |  |  |  |  | MIC (Staphylococcus aureus [18]): 0.5 µg/mL (≈ 1.01 µM); MIC (Klebsiella pneumoniae [19]): 1 µg/mL (≈ 2.03 µM); MIC (Providencia stuartii [8]; [29]): 8 µg/mL (≈ 16.2 µM); MIC (Klebsiella pneumoniae [20]): 1 µg/mL (≈ 2.03 µM); MIC (Escherichia coli [9]): 2 µg/mL (≈ 4.05 µM); MIC (Escherichia coli [21]): 8 µg/mL (≈ 16.2 µM); MIC (Klebsiella pneumoniae [22]): 2 µg/mL (≈ 4.05 µM)
NCC1OC(OC2C(N)CC(N)(CO)C(OC3OC(CCl)C(O)C(N)C3O)C2O)C(N)C(O)C1O (stereo unspecified) | > 64 µg/mL | 128 µg/mL (≈ 241 µM) | 8 µg/mL (≈ 15 µM) | > 256 µg/mL | 2 µg/mL (≈ 3.76 µM) | 256 µg/mL (≈ 481 µM) | 8 µg/mL (≈ 15 µM) | > 256 µg/mL | 0.25 µg/mL (≈ 0.47 µM) | 128 µg/mL (≈ 241 µM) | > 64 µg/mL | 0.5 µg/mL (≈ 0.94 µM) | 1 µg/mL (≈ 1.88 µM) | > 256 µg/mL | > 128 µg/mL | 0.5 µg/mL (≈ 0.94 µM) | 1 µg/mL (≈ 1.88 µM) | 0.5 µg/mL (≈ 0.94 µM) | 2 µg/mL (≈ 3.76 µM) | > 128 µg/mL | MIC (Salmonella typhimurium [23]; Salmonella enterica): 2 µg/mL (≈ 3.76 µM); MIC (Staphylococcus aureus [18]): 256 µg/mL (≈ 481 µM); MIC (Klebsiella pneumoniae [19]): > 256 µg/mL; MIC (Klebsiella pneumoniae [20]): 1 µg/mL (≈ 1.88 µM); MIC (Escherichia coli [21]): > 256 µg/mL; MIC (Klebsiella pneumoniae [22]): 16 µg/mL (≈ 30.1 µM); MIC (Providencia stuartii [16]): 32 µg/mL (≈ 60.2 µM)
CC(=O)NCC1OC(OC2C(O)C(OC3OC(CN)C(O)C(O)C3N)C(N)CC2(N)CO)C(O)C(N)C1O (stereo unspecified) | > 64 µg/mL |  |  |  |  |  |  |  | 0.25 µg/mL (≈ 0.451 µM) |  | > 64 µg/mL | 1 µg/mL (≈ 1.8 µM) | 4 µg/mL (≈ 7.21 µM) |  |  | 2 µg/mL (≈ 3.61 µM) | 8 µg/mL (≈ 14.4 µM) | 1 µg/mL (≈ 1.8 µM) | 16 µg/mL (≈ 28.8 µM) | > 128 µg/mL | MIC (Salmonella typhimurium [27]): 8 µg/mL (≈ 14.4 µM)
[N-]=[N+]=NCC1OC(OC2C(O)C(OC3OC(CN)C(O)C(O)C3N)C(N)CC2(N)CO)C(O)C(N)C1O (stereo unspecified) | > 64 µg/mL |  |  |  |  |  |  |  | 0.25 µg/mL (≈ 0.464 µM) |  | > 64 µg/mL | 0.5 µg/mL (≈ 0.928 µM) | 1 µg/mL (≈ 1.86 µM) |  |  | 0.5 µg/mL (≈ 0.928 µM) | 2 µg/mL (≈ 3.71 µM) | 1 µg/mL (≈ 1.86 µM) | 2 µg/mL (≈ 3.71 µM) | > 128 µg/mL | MIC (Salmonella typhimurium [27]): 1 µg/mL (≈ 1.86 µM)
NC[C@H]1O[C@H](O[C@H]2[C@H](O)[C@@H](O[C@H]3O[C@H](CO)[C@@H](O)[C@H](N)[C@H]3O)[C@H](N)C[C@@H]2N)[C@H](N)[C@@H](O)[C@@H]1O [BEKANAMYCIN] | > 64 µg/mL |  |  |  |  |  |  |  | 0.25 µg/mL (≈ 0.517 µM) |  | > 64 µg/mL | 0.5 µg/mL (≈ 1.03 µM) | 1 µg/mL (≈ 2.07 µM) |  |  | 0.25 µg/mL (≈ 0.517 µM) | 0.5 µg/mL (≈ 1.03 µM) | 0.25 µg/mL (≈ 0.517 µM) | 1 µg/mL (≈ 2.07 µM) | > 128 µg/mL | MIC (Salmonella typhimurium [23]; Salmonella enterica): 1 µg/mL (≈ 2.07 µM)
NCC1OC(OC2C(N)CC(N)(CO)C(OC3OC(CO)C(O)C(N)C3O)C2O)C(N)C(O)C1O (stereo unspecified) | > 64 µg/mL | > 128 µg/mL | 4 µg/mL (≈ 7.79 µM) | > 128 µg/mL | 4 µg/mL (≈ 7.79 µM) | > 128 µg/mL | 8 µg/mL (≈ 15.6 µM) | > 128 µg/mL | 0.25 µg/mL (≈ 0.487 µM) | > 128 µg/mL | > 64 µg/mL | 0.25 µg/mL (≈ 0.487 µM) | 0.5 µg/mL (≈ 0.974 µM) | > 128 µg/mL | > 128 µg/mL | 0.25 µg/mL (≈ 0.487 µM) | 0.5 µg/mL (≈ 0.974 µM) | 0.25 µg/mL (≈ 0.487 µM) | 1 µg/mL (≈ 1.95 µM) | > 128 µg/mL | MIC (Salmonella typhimurium [23]; Salmonella enterica): 1 µg/mL (≈ 1.95 µM); MIC (Staphylococcus aureus [18]): > 128 µg/mL; MIC (Klebsiella pneumoniae [19]): > 128 µg/mL; MIC (Klebsiella pneumoniae [20]): 1 µg/mL (≈ 1.95 µM); MIC (Escherichia coli [21]): > 128 µg/mL; MIC (Klebsiella pneumoniae [22]): 4 µg/mL (≈ 7.79 µM); MIC (Providencia stuartii [16]): 16 µg/mL (≈ 31.2 µM)
GENTAMICIN | 128 µg/mL | 2 µg/mL |  | 32 µg/mL | 1 µg/mL |  | 64 µg/mL | 2 µg/mL | 1 µg/mL | 4 µg/mL | 128 µg/mL | 1 µg/mL | 1 µg/mL | 32 µg/mL | 2 µg/mL | 1 µg/mL | 1 µg/mL | 1 µg/mL | 1 µg/mL | 1 µg/mL | MIC (Salmonella typhimurium [23]; Salmonella enterica subsp. enterica serovar Typhimurium): 1 µg/mL; MIC (Klebsiella pneumoniae [28]): 256 µg/mL; MIC (Providencia stuartii [8]; pseudomonas stuartii): 64 µg/mL; MIC (Escherichia coli [9]): 128 µg/mL
